# Source: ChEMBL document CHEMBL1141626, “Thiosemicarbazones active against Clostridium difficile” (2008)
# Columns and labels:
# Type in all cases: functional
# Staphylococcus aureus [1] = experiment: Antimicrobial activity against methicillin-resistant Staphylococcus aureus C1 after 24 hrs
# Outline: (§1)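 MIC by dilution in nutrient broth. Anaerobic organisms were incubated in an anaerobic cabinet. Controls were the same organisms incubated without test compound.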
# Clostridioides difficile [2] = experiment: Antimicrobial activity against Clostridium difficile Z387 after 48 hrs
# Outline: (§2)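 Anaerobes incubated in an anaerobic cabinet for broth MIC determination. Drug-free incubations of the same organisms served as controls. Value is the minimum inhibitory concentration.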
# Cutibacterium acnes [3] = experiment: Antimicrobial activity against Propionibacterium acnes D3 after 48 hrs; outline: as §1
# Clostridioides difficile [4] = experiment: Antimicrobial activity against Clostridium difficile Z21 after 48 hrs; outline: as §2
# Staphylococcus aureus [5] = experiment: Antimicrobial activity against methicillin-resistant Staphylococcus aureus E1 after 24 hrs; outline: as §1
# Clostridioides difficile [6] = experiment: Antimicrobial activity against Clostridium difficile Z171 after 48 hrs; outline: as §2
# Candida albicans [7] = experiment: Antimicrobial activity against Candida albicans 1012155
# Clostridioides difficile [8] = experiment: Antimicrobial activity against Clostridium difficile Z66 after 48 hrs; outline: as §2
# Clostridioides difficile [9] = experiment: Antimicrobial activity against Clostridium difficile Z169 after 48 hrs; outline: as §2
# Clostridioides difficile [10] = experiment: Antimicrobial activity against Clostridium difficile Z166 after 48 hrs; outline: as §2
# [11] = test system: Staphylococcus epidermidis; experiment: Antimicrobial activity against Staphylococcus epidermidis 11 after 24 hrs; outline: as §1
# Staphylococcus aureus [12] = experiment: Antimicrobial activity against methicillin-resistant Staphylococcus aureus B1 after 24 hrs; outline: as §1
# Clostridioides difficile [13] = experiment: Antimicrobial activity against Clostridium difficile Z1579 after 48 hrs; outline: as §2
# Clostridioides difficile [14] = experiment: Antimicrobial activity against Clostridium difficile Z16 after 48 hrs; outline: as §2
# Candida albicans [15] = experiment: Antimicrobial activity against Candida albicans 1013781
# Clostridioides difficile [16] = experiment: Antimicrobial activity against Clostridium difficile Z164 after 48 hrs; outline: as §2
# Clostridioides difficile [17] = experiment: Antimicrobial activity against Clostridium difficile Z172 after 48 hrs; outline: as §2
# Clostridioides difficile [18] = experiment: Antimicrobial activity against Clostridium difficile Z251 after 48 hrs; outline: as §2
# Cutibacterium acnes [19] = experiment: Antimicrobial activity against Propionibacterium acnes B3 after 24 hrs
# Acinetobacter sp. [20] = experiment: Antimicrobial activity against Acinetobacter sp.2
# [21] = test system: Staphylococcus epidermidis; experiment: Antimicrobial activity against Staphylococcus epidermidis 7A after 24 hrs; outline: as §1
# Clostridioides difficile [22] = experiment: Antimicrobial activity against Clostridium difficile Z163 after 48 hrs; outline: as §2
# Staphylococcus aureus [23] = experiment: Antimicrobial activity against methicillin-sensitive Staphylococcus aureus A2 after 24 hrs; outline: as §1
# Clostridioides difficile [24] = experiment: Antimicrobial activity against Clostridium difficile Z162 after 48 hrs; outline: as §2
# Clostridioides difficile [25] = experiment: Antimicrobial activity against Clostridium difficile Z159 after 48 hrs; outline: as §2
# Clostridioides difficile [26] = experiment: Antimicrobial activity against Clostridium difficile Z1580 after 48 hrs; outline: as §2
# Staphylococcus aureus [27] = experiment: Antimicrobial activity against methicillin-sensitive Staphylococcus aureus A3 after 24 hrs; outline: as §1
# Staphylococcus aureus [28] = experiment: Antimicrobial activity against methicillin-resistant Staphylococcus aureus A3 after 24 hrs; outline: as §1
# Candida albicans [29] = experiment: Antimicrobial activity against Candida albicans 1011377
# Clostridioides difficile [30] = experiment: Antimicrobial activity against Clostridium difficile Z1577 after 48 hrs; outline: as §2
# Staphylococcus aureus [31] = experiment: Antimicrobial activity against Staphylococcus aureus ATCC 6538 after 24 hrs; conditions: ATCC 6538, 24 h; outline: as §1
# Acinetobacter sp. [32] = experiment: Antimicrobial activity against Acinetobacter sp.3
# Acinetobacter sp. [33] = experiment: Antimicrobial activity against Acinetobacter sp.1
# Clostridioides difficile [34] = experiment: Antimicrobial activity against Clostridium difficile Z160 after 48 hrs; outline: as §2
# Staphylococcus aureus [35] = experiment: Antimicrobial activity against methicillin-resistant Staphylococcus aureus B3 after 24 hrs; outline: as §1
# Candida albicans [36] = experiment: Antimicrobial activity against Candida albicans 1009116
# [37] = test system: Staphylococcus epidermidis; experiment: Antimicrobial activity against Staphylococcus epidermidis 8A after 24 hrs; outline: as §1
# Staphylococcus aureus [38] = experiment: Antimicrobial activity against methicillin-resistant Staphylococcus aureus D1 after 24 hrs; outline: as §1
# Clostridioides difficile [39] = experiment: Antimicrobial activity against Clostridium difficile Z170 after 48 hrs; outline: as §2
structure (smiles),measurement,setting,value
CCNC(=S)N/N=C/C=C/c1ccc([N+](=O)[O-])o1,MIC,Staphylococcus aureus [1],2 µg/mL
same,MIC,Clostridioides difficile [2],16 µg/mL
same,MIC,Cutibacterium acnes [3],4 µg/mL
same,MIC,Clostridioides difficile [4],16 µg/mL
same,MIC,Staphylococcus aureus [5],4 µg/mL
same,MIC,Clostridioides difficile [6],2 µg/mL
same,MIC,Candida albicans [7],128 µg/mL
same,MIC,Clostridioides difficile [8],4 µg/mL
same,MIC,Clostridioides difficile [9],2 µg/mL
same,MIC,Clostridioides difficile [10],2 µg/mL
same,MIC,[11],1 µg/mL
same,MIC,Staphylococcus aureus [12],4 µg/mL
same,MIC,Clostridioides difficile [13],2 µg/mL
same,MIC,Clostridioides difficile [14],8 µg/mL
same,MIC,Candida albicans [15],128 µg/mL
same,MIC,Clostridioides difficile [16],1 µg/mL
same,MIC,Clostridioides difficile [17],4 µg/mL
same,MIC,Clostridioides difficile [18],1 µg/mL
same,MIC,Cutibacterium acnes [19],8 µg/mL
same,MIC,Acinetobacter sp. [20],128 µg/mL
same,MIC,[21],2 µg/mL
same,MIC,Clostridioides difficile [22],2 µg/mL
same,MIC,Staphylococcus aureus [23],4 µg/mL
same,MIC,Clostridioides difficile [24],0.125 µg/mL
same,MIC,Clostridioides difficile [25],8 µg/mL
same,MIC,Clostridioides difficile [26],1 µg/mL
same,MIC,Staphylococcus aureus [27],4 µg/mL
same,MIC,Staphylococcus aureus [28],4 µg/mL
same,MIC,Candida albicans [29],128 µg/mL
same,MIC,Clostridioides difficile [30],0.5 µg/mL
same,MIC,Staphylococcus aureus [31],4 µg/mL
same,MIC,Acinetobacter sp. [32],128 µg/mL
same,MIC,Acinetobacter sp. [33],128 µg/mL
same,MIC,Clostridioides difficile [34],8 µg/mL
same,MIC,Staphylococcus aureus [35],4 µg/mL
same,MIC,Candida albicans [36],128 µg/mL
same,MIC,[37],2 µg/mL
same,MIC,Staphylococcus aureus [38],4 µg/mL
same,MIC,Clostridioides difficile [39],2 µg/mL
